In ChEMBL document CHEMBL5625189, “Discovery of new diaryl ether inhibitors against Mycobacterium tuberculosis targeting the minor portal of InhA” (Eur J Med Chem, 2023):
Activity calls are given as the source filed them. The rule behind the calls is not given here.

Columns and labels:
[1] = molecular target: T1, Enoyl-[acyl-carrier-protein] reductase [NADH] (Mycobacterium tuberculosis, UniProt P9WGR1); test: Inhibition of his6-tagged Mycobacterium tuberculosis InhA using trans-2-dodecenoyl-coenzyme as substrate in presence of […]
T1 sequence (P9WGR1 whole entry): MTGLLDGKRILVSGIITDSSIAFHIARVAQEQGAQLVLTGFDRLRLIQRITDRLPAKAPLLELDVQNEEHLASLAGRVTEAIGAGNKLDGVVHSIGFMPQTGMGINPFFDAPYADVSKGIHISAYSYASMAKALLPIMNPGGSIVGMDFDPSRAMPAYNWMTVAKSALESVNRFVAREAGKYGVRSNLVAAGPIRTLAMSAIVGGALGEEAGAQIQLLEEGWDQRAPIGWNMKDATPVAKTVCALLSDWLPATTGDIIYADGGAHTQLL

[2] = system: Mycobacterium tuberculosis; test: Antimycobacterial activity against Mycobacterium tuberculosis H37Rv assessed as reduction in microbial growth incubated for 6 days by broth dilution method; type: functional; conditions: 144 h, time 6 day
Procedure, shortened: (§1)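 Mtb H37Rv pellicle cells dispersed with glass beads in 7H9-0.2% glycerol, clumps removed by low-speed spin; twofold serial dilutions (DMSO stocks 1 or 10 mM) in 7H9, inoculum OD600 0.1; 6 days at 37 °C, then MTT added, 1 day more; SDS solubilisation, OD 570 nm; MIC = lowest concentration inhibiting growth, ≥3 independent experiments.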

[3] = molecular target: T1, Enoyl-[acyl-carrier-protein] reductase [NADH]; test: Inhibition of Mycobacterium tuberculosis H37Rv InhA using trans-2-dodecenoyl-coenzyme A as substrate in presence of NADH
[4] = molecular target: T2, Enoyl-[acyl-carrier-protein] reductase [NADH] (Mycobacterium tuberculosis) (UniProt P9WGR1); test: Inhibition of his6-tagged Mycobacterium tuberculosis InhA using trans-2-dodecenoyl-coenzyme as substrate at 50 uM in presence of […] relative to control
T2 sequence (whole entry): T1 sequence (P9WGR1 whole entry)

[5] = molecular target: T2, Enoyl-[acyl-carrier-protein] reductase [NADH] (Mycobacterium tuberculosis); test: Inhibition of his6-tagged Mycobacterium tuberculosis InhA using trans-2-dodecenoyl-coenzyme as substrate at 10 uM in presence of […] relative to control
Caco-2 = test: Cytotoxicity against human Caco-2 cells assessed as inhibition of cell growth incubated for 72 hrs by SRB assay; type: functional, cell-based; conditions: Caco-2, 72 h
Procedure, shortened: (§2)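 Seeded 24 h before dosing (HCT116 1500, CACO2 2500, HepG2 9000, WI38hTERT 3500 cells/well); HCT116 in DMEM high-glucose, others in MEM, 10% FBS (20% for CACO2); serial 2-fold dilutions for 72 h at 37 °C, 5% CO2; SRB staining, OD 490 nm; background-subtracted, normalized to untreated; duplicate points, ≥3 independent experiments; IC50 by four-parameter logistic fit.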

HCT-116 = test: Cytotoxicity against human HCT-116 cells assessed as inhibition of cell growth incubated for 72 hrs by SRB assay; type: functional, cell-based; conditions: HCT-116, 72 h; procedure, shortened: as §2
[6] = Selectivity index, ratio of IC50 for cytotoxicity against human Caco-2 cells assessed as inhibition of cell growth to MIC for antimycobacterial activity against Mycobacterium tuberculosis H37Rv assessed as reduction in microbial growth; type: toxicity, cell-based
Procedure, shortened: (§3)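 Selectivity index: IC50 on each human cell line (72 h SRB assay) divided by MIC against Mtb H37Rv (MTT microassay).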

[7] = Selectivity index, ratio of IC50 for cytotoxicity against human HCT-116 cells assessed as inhibition of cell growth to MIC for antimycobacterial activity against Mycobacterium tuberculosis H37Rv assessed as reduction in microbial growth; type: toxicity, cell-based; procedure, shortened: as §3
[8] = Selectivity index, ratio of IC50 for cytotoxicity against human WI-38 cells assessed as inhibition of cell growth to MIC for antimycobacterial activity against Mycobacterium tuberculosis H37Rv assessed as reduction in microbial growth; type: toxicity, cell-based; procedure, shortened: as §3
WI-38 = test: Cytotoxicity against human WI-38 cells assessed as inhibition of cell growth incubated for 72 hrs by SRB assay; type: functional, cell-based; conditions: WI-38, 72 h; procedure, shortened: as §2
HepG2 = test: Cytotoxicity against human HepG2 cells assessed as inhibition of cell growth incubated for 72 hrs by SRB assay; type: functional, cell-based; conditions: HepG2, 72 h; procedure, shortened: as §2
[9] = Selectivity index, ratio of IC50 for cytotoxicity against human HepG2 cells assessed as inhibition of cell growth to MIC for antimycobacterial activity against Mycobacterium tuberculosis H37Rv assessed as reduction in microbial growth; type: toxicity, cell-based; procedure, shortened: as §3
[10] = molecular target: T2, Enoyl-[acyl-carrier-protein] reductase [NADH] (Mycobacterium tuberculosis); test: Inhibition of his6-tagged Mycobacterium tuberculosis InhA using trans-2-dodecenoyl-coenzyme as substrate at 500 uM in presence of […] relative to control
[11] = molecular target: T2, Enoyl-[acyl-carrier-protein] reductase [NADH] (Mycobacterium tuberculosis); test: Inhibition of his6-tagged Mycobacterium tuberculosis InhA using trans-2-dodecenoyl-coenzyme as substrate at 200 uM in presence of […] relative to control
[12] = molecular target: T2, Enoyl-[acyl-carrier-protein] reductase [NADH] (Mycobacterium tuberculosis); test: Inhibition of his6-tagged Mycobacterium tuberculosis InhA using trans-2-dodecenoyl-coenzyme as substrate at 100 uM in presence of […] relative to control
[13] = system: Mycobacterium tuberculosis; test: Antimycobacterial activity against Mycobacterium tuberculosis H37Rv assessed as reduction in microbial growth; type: functional; procedure, shortened: as §1

## O=C(O)c1cn(C2CC2)c2cc(N3CCNCC3)c(F)cc2c1=O [CIPROFLOXACIN]
[1]
  IC50: Not Active
[2]
  MIC: 0.8 µg/mL

## Oc1cc2ccc1Oc1ccc(cc1)CCc1ccc(c(O)c1)Oc1ccc(cc1)CC2
[3]
  IC50: 4.7 µM

## O=[N+]([O-])c1ccc(NCc2cn(Cc3ccc(Oc4ccccc4)c(O)c3)nn2)c2nonc12
[1]; read-out: IC50
  IC50: 0.459 µM
[2]
  MIC: 4.6 µg/mL

## CCCCCCc1ccc(Oc2ccc(Cn3cc(CNC(=O)c4cc5ccc(N(CC)CC)cc5oc4=O)nn3)cc2)c(O)c1
[4]
  inhibition: 53.7%
[2]
  MIC: > 60 µg/mL
[5]
  inhibition: 31.5%

## Cc1cc(=O)oc2cc(OCc3cn(Cc4ccc(Oc5ccccc5)c(O)c4)nn3)ccc12
Caco-2
  IC50: 25 µM
HCT-116
  IC50: 23.9 µM
[6]
  selectivity ratio: 20
[7]
  selectivity ratio: 19.1
[1]; read-out: IC50
  IC50: 0.205 µM
[8]
  selectivity ratio: > 80
WI-38
  IC50: > 100 µM
HepG2
  IC50: 31 µM
[9]
  selectivity ratio: 24.8
[2]
  MIC: 0.6 µg/mL

## C#CCOc1ccc2c(C)cc(=O)oc2c1
[10]
  inhibition: 90%
[11]
  inhibition: 37%

## CCN(CC)c1ccc2c(OCc3cn(Cc4ccc(Oc5ccccc5)c(O)c4)nn3)cc(=O)oc2c1
Caco-2
  IC50: 1.1 µM
HCT-116
  IC50: 0.53 µM
[6]
  selectivity ratio: 0.9
[7]
  selectivity ratio: 0.4
[1]; read-out: IC50
  IC50: 0.054 µM
[8]
  selectivity ratio: 0.5
WI-38
  IC50: 0.6 µM
HepG2
  IC50: 1.6 µM
[9]
  selectivity ratio: 1.3
[2]
  MIC: 0.7 µg/mL

## Cc1cc(=O)oc2cc(OCc3cnnn3Cc3ccc(Oc4ccccc4)c(O)c3)ccc12
[1]; read-out: IC50
  IC50: 0.51 µM

## C#CCNC(=O)c1cc2ccc(N(CC)CC)cc2oc1=O
[10]
  inhibition: 10%

## CN(C)S(=O)(=O)c1ccc(NCc2cn(Cc3ccc(Oc4ccccc4)c(O)c3)nn2)c2nonc12
[1]; read-out: IC50
  IC50: 0.733 µM
[2]
  MIC: > 52 µg/mL

## CCN(CC)c1ccc2cc(C(=O)NCc3cn(Cc4ccc(Oc5ccccc5)c(O)c4)nn3)c(=O)oc2c1
[1]; read-out: IC50
  IC50: 3.55 µM
[2]
  MIC: > 54 µg/mL

## COc1ccc2cc(C(=O)NCc3cn(Cc4ccc(Oc5ccccc5)c(O)c4)nn3)c(=O)oc2c1
[1]; read-out: IC50
  IC50: 0.345 µM
[2]
  MIC: > 5 µg/mL

## O=C(NCc1cn(Cc2ccc(Oc3ccccc3)c(O)c2)nn1)c1cc2cc(O)ccc2oc1=O
[1]; read-out: IC50
  IC50: 0.844 µM
[2]
  MIC: > 4.8 µg/mL

## C#CCOc1cc(=O)oc2ccccc12
[10]
  inhibition: inactive

## O=c1ccc2ccc(OCc3cn(Cc4ccc(Oc5ccccc5O)cc4)nn3)cc2o1
[4]
  inhibition: 10%
[2]
  MIC: 2.2 µg/mL

## O=c1cc(OCc2cn(Cc3ccc(Oc4ccccc4)c(O)c3)nn2)c2ccccc2o1
[1]; read-out: IC50
  IC50: 0.181 µM
[2]
  MIC: 2.2 µg/mL

## [N-]=[N+]=NCc1ccc(Oc2ccccc2)c(O)c1
[1]; read-out: IC50
  IC50: 0.843 µM

## O=c1ccc2ccc(OCc3cn(Cc4ccc(Oc5ccccc5)c(O)c4)nn3)cc2o1
[1]; read-out: IC50
  IC50: 0.163 µM
[2]
  MIC: 2.2 µg/mL

## C#CCNC(=O)c1cc2ccccc2oc1=O
[11]
  inhibition: inactive

## COc1cccc2cc(C(=O)NCc3cn(Cc4ccc(Oc5ccccc5)c(O)c4)nn3)c(=O)oc12
[1]; read-out: IC50
  IC50: 0.74 µM
[2]
  MIC: 5 µg/mL

## O=C(NCc1cn(Cc2ccc(Oc3ccccc3)c(O)c2)nn1)c1cc2ccccc2oc1=O
[1]; read-out: IC50
  IC50: 0.598 µM
[2]
  MIC: 4.7 µg/mL

## O=c1ccc2ccc(OCc3cnnn3Cc3ccc(Oc4ccccc4)c(O)c3)cc2o1
[1]; read-out: IC50
  IC50: 0.63 µM

## CCCCCCc1ccc(Oc2ccc(Cn3cc(CNc4ccc([N+](=O)[O-])c5nonc45)nn3)cc2)c(O)c1
Caco-2
  IC50: 26.1 µM
HCT-116
  IC50: 8.7 µM
[6]
  selectivity ratio: 10.5
[7]
  selectivity ratio: 3.5
[8]
  selectivity ratio: 21.2
[4]
  inhibition: 32.3%
WI-38
  IC50: 52.9 µM
HepG2
  IC50: 26.9 µM
[9]
  selectivity ratio: 10.8
[2]
  MIC: 1.4 µg/mL
[5]
  inhibition: 11.4%

## C#CCOc1ccc2ccc(=O)oc2c1
[11]
  inhibition: 99%
[12]
  inhibition: 30%

## CCCCCCCCc1ccc(Oc2ccccc2)c(O)c1
[13]
  MIC: 6.4 µM
